# The list is not random: actives were taken first. Their share in the collection is about 2%.
# ASAP1 GAP inh: inhibitors of human ASAP1 ArfGAP activity, primary screen, biochemical, fluorescence polarization; inhibition, % at 16.5 µM; Arf-GAP with SH3 domain, ANK repeat and PH domain-containing protein 1 (Homo sapiens), …; AID 624377, 2012; actives 0.19% (n = 360,000); ASAP1-stimulated ARF1 GTP hydrolysis, GDP FP detection; in the data active = inhibition above about 25%;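 note: 0% = vehicle with enzyme and substrate and 100% = no enzyme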
# ARFGAP1 inh: inhibitors of rat ARFGAP1 GAP activity, primary screen, biochemical, fluorescence polarization, GDP tracer | AID 651572, 2012 | ADP-ribosylation factor GTPase-activating protein 1 (Rattus norvegicus), Q62848 | Arfgap1-stimulated ARF1 GTP hydrolysis, GDP FP detection | actives 0.26% (n = 360,000) | inhibition, % at 16.5 µM;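 active = inhibition above a per-plate limit, mean inhibition of low control wells plus 3 SD, cut at about 25% in these data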;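 note: 0% = DMSO wells with enzyme and 100% = wells lacking Arfgap1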
# Target sequence (Q62848 1-136 limits assumed): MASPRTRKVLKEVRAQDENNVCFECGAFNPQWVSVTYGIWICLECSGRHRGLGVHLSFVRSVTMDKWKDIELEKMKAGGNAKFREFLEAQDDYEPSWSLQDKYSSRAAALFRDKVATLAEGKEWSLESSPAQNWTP
#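 Material: truncated rat Arfgap1 GAP domain; Incubation: compound-enzyme preincubation 20 min, reaction 120 min, detection 60 min, 25 °C; Read-out: percent inhibition of Arfgap1-stimulated GTP hydrolysis; Technique: FP, GDP Alexa 633 tracer displaced from anti-GDP antibody, 620/688 nm; Controls: No-Arfgap1 wells (100%) versus DMSO full-reaction wells (0%); Replication: single well per compound.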
# LEDGF integ inh: blockers of LEDGF/p75-dependent integrase strand transfer – biochemical, TR-FRET, high throughput, primary screen | HIV-1 integrase (with human LEDGF/p75) | TR-FRET IN-LEDGF/p75 DNA integration, Eu/Cy5 | inhibition, % at 3.7 µM | actives 0.64% (n = 370,000) | AID 743269, 2014;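 active = inhibition above the screen-wide mean plus 3 SD, cut at about 13% in these data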;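 note: signal is the Cy5 over europium emission ratio at 671 and 618 nm; 0% = plate median of compound wells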
# TCR-CD3 inh: inhibitors of human TCR-CD3 interaction, primary screen, biochemical, fluorescence, TAMRA-labeled TCR probe. inhibition, % at 9.4 µM. actives 0.37% (n = 360,000); in the data active = inhibition above about 19%;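 note: recombinant mutant TCR 2C K166C tagged with TAMRA read by polarization; 0% = receptor in buffer alone and 100% = receptor with positive control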
# UHRF1 binding: UHRF1 methylated DNA binding inhibitors, primary screen, counter-screen for MBD2 inhibitor project, biochemical, TR-FRET, human UHRF1, single concentration. UHRF1 binding to methylated oligo. inhibition, % at 4.4 µM. actives 0.75% (n = 370,000). AID 687016, 2013;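 note: UHRF1 SRA domain binding a hemimethylated CpG hairpin DNA probe; 0% = median of test compound wells and 100% = reference inhibitor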
# MBD2 DNA inh: inhibitors of MBD2 binding to methylated DNA, primary screen, biochemical, TR-FRET, DNA-binding domain, human. MBD2 binding to methylated oligonucleotide. actives 0.31% (n = 370,000). AID 686964, 2013. inhibition, % at 4.4 µM; in the data active = inhibition above about 13%
# Target sequence (Q9UBB5 whole entry, looked up, the tested form may be a part): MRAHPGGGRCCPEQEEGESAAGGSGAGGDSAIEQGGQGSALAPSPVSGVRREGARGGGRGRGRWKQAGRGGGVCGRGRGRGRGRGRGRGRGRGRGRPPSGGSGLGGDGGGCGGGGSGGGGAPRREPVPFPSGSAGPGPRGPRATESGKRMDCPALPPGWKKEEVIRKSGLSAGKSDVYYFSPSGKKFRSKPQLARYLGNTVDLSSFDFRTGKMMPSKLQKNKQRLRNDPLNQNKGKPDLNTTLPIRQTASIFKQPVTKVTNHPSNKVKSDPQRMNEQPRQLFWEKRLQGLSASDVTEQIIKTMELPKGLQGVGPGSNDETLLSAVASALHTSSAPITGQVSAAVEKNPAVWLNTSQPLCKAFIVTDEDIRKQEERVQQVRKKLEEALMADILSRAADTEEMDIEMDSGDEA
# UHRF1 ctr MBD2: UHRF1 methylated DNA binding inhibitors, counter-screen for MBD2 inhibitor project, biochemical, TR-FRET, human UHRF1; shares compounds with MBD2 DNA inh; UHRF1 binding to methylated oligonucleotide; inhibition, % at 4.4 µM; actives 25% (n = 1,000); AID 720530, 2013;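 note: UHRF1 SRA domain binding a labeled hemimethylated CpG hairpin DNA; 0% = vehicle only and 100% = reference inhibitor with vehicle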
# MBD2 confirm: inhibitors of MBD2 binding to methylated DNA, confirmation, biochemical, TR-FRET, DNA-binding domain, human; shares compounds with MBD2 DNA inh; TR-FRET MBD2-DBD binding to methylated oligonucleotide; inhibition, % at 4.4 µM; actives 26% (n = 1,000); in the data active = inhibition above about 14%
# IN multimer act: HIV-1 IN multimer formation enhancers, counter-screen for LEDGF/p75 integration inhibitor project, biochemical, TR-FRET; activation, % at 7.7 µM; AID 1053131, 2014; TR-FRET HIV-1 integrase multimerization; actives 17% (n = 2,000); shares compounds with LEDGF integ inh; in the data active = activation above about 8.9%
# TR-FRET interf: TR-FRET optical interference artefacts, confirmation, artefact control for LEDGF/p75-dependent integration inhibitor project, biochemical, HIV-1 IN multimerization; inhibition, % at 7.7 µM; shares compounds with LEDGF integ inh; TR-FRET optical interference counterscreen; 2,000 tested, under 10 active; AID 1053135, 2014;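 active = inhibition above the mean over all tested compounds plus 3 SD, which no compound reached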;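 note: 0% = integrase with antibodies and DMSO and 100% = antibodies without integrase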
# IN-LEDGF confirm: inhibitors of HIV-1 IN-LEDGF/p75 DNA integration, confirmation, biochemical, TR-FRET; shares compounds with LEDGF integ inh; TR-FRET LEDGF/p75-dependent HIV-1 integration; inhibition, % at 3.7 µM; actives 36% (n = 2,000); in the data active = inhibition above about 14%
# * = called active by the depositor; . = not tested or not shown. Cut-off read from the data, not from the text of the source, unless noted: active = inhibition above about 21%; inactive = the rest.
SMILES,ASAP1 GAP inh,ARFGAP1 inh,LEDGF integ inh,TCR-CD3 inh,UHRF1 binding,MBD2 DNA inh,UHRF1 ctr MBD2,MBD2 confirm,IN multimer act,TR-FRET interf,IN-LEDGF confirm
CC(=O)NC(C)C(=O)N1CCCC1C(=O)N1CCCC1C(=O)NC(C)C(=O)NC1C(=O)NC(CC(C)C)C(=O)NC2CCCCNC(=O)CCC(C(=O)NC(Cc3ccc(O)cc3)C(=O)O)NC(=O)C3CCC(=O)OCC(NC(=O)C4CCCN4C(=O)C(Cc4c[nH]c5ccccc45)NC2=O)C(=O)NC(CC(=O)OC1C)C(=O)NC(Cc1c[nH]c2ccccc12)C(=O)N3 (stereo not given),.,.,0.3,.,-10.1,10.1,.,.,.,.,.
O=C(NNC(=O)c1cccs1)c1ccc(Cl)c(S(=O)(=O)N2CCCC2)c1,3.1,15.6,4.1,-0.9,-1.3,0.1,.,.,.,.,.
Cc1ccc(S(=O)(=O)N2CC(O)CC2C(=O)OCC(=O)Nc2ccc([N+](=O)[O-])cc2C(F)(F)F)cc1C (stereo not given),-6.9,-9.4,-0.2,3.7,-0.2,-5.9,.,.,.,.,.
O=C(CCCNC(=O)c1ccc(Cl)cc1)Nc1ccc(Br)cc1,-0.8,7.1,2.8,0.0,-0.8,-0.4,.,.,.,.,.
NNC(=S)NCc1ccccc1,2.4,-2.9,4.9,-8.5,2.7,-2.2,.,.,.,.,.
Cn1cccc1CC(=O)NN=C/C=C\c1ccco1,.,.,81.2*,.,85.2*,66.5*,5.0,7.1,10.7*,-53.9,31.4*
CCN(CC)CCCNc1nc2ccccc2c2[nH]c3ccc(OC)cc3c12,3.1,-0.6,19.2*,-15.2,84.7*,91.5*,95.5*,109.0*,1.9,-9.3,34.3*
O=C(NC(=S)N1CCOCC1)c1ccc([N+](=O)[O-])cc1,-3.1,2.0,-3.7,-7.8,4.4,6.9,.,.,.,.,.
O=C(CCc1nc(-c2ccc(Cl)cc2)no1)OCc1ccc(Br)cc1,-2.3,-1.4,15.8*,3.9,27.6*,14.9*,5.6,5.0,-0.4,1.9,-3.9
CCN(CC)CCCNc1nc(-c2ccccc2)nc2ccccc12,-0.2,-5.3,-4.7,-1.6,5.6,3.0,.,.,.,.,.
COc1ccc(-c2noc(N3CCC(C(=O)NC(C)c4ccccc4)CC3)n2)cc1 (stereo not given),-6.8,-8.8,4.0,4.3,-1.0,-1.4,.,.,.,.,.
O=C(CSc1nnc(-c2ccco2)n1-c1ccc(Cl)cc1)Nc1ccc(S(=O)(=O)Nc2nccs2)cc1,.,.,3.0,.,1.9,0.0,.,.,.,.,.
O=S1(=O)c2ccc(Br)cc2OC[C@@H](Cc2ccccc2)N1Cc1cn(Cc2ccc(C(F)(F)F)cc2)nn1,.,.,-3.8,.,-4.6,0.8,.,.,.,.,.
O=C(COC(=O)c1cncc(Br)c1)NCc1ccco1,-0.1,3.6,16.3*,6.4,43.8*,13.7*,26.3*,13.9*,7.2,-36.4,29.1*
CC(=O)N1c2ccccc2Oc2cc3ccccc3cc21,3.9,17.2,-0.3,1.1,-1.5,0.3,.,.,.,.,.
CC(C(=O)O)N1C(=O)/C(=C/C=C/c2ccco2)SC1=S (stereo not given),-8.6,-44.7,93.2*,1.9,101.0*,101.5*,103.2*,110.2*,47.6*,-169.2,88.2*
COc1ccc(-c2cc(=O)n(CCC#N)[nH]2)cc1,8.3,10.7,42.4*,6.3,16.5,17.8*,1.3,-0.2,-0.4,1.4,0.8
CCCCN1Cc2c(nc3cc(-c4ccco4)[nH]n3c2=O)C1=O,1.4,-0.8,31.5*,-0.7,62.9*,24.8*,6.9,4.3,3.8,-14.0,8.3
N#C/C(=C\c1cccs1)c1nc2ccccc2[nH]1,-1.1,4.2,-1.3,-2.7,-0.9,-0.4,.,.,.,.,.
O=C(c1ccco1)N1CC2(CC(c3ccc(Cl)cc3)=NO2)CN1Cc1ccc(Br)cc1 (stereo not given),0.4,4.9,-2.8,2.6,-0.8,1.6,.,.,.,.,.
CCOP(=O)(OCC)c1nc(-c2cccc3ccccc23)oc1NCc1ccccc1,9.6,-2.0,-2.1,-4.8,4.0,0.0,.,.,.,.,.
O=C(O)c1ccc(-n2c(-c3cc(-c4ccco4)[nH]n3)n[nH]c2=S)cc1,3.8,-7.0,53.4*,16.8,83.3*,26.8*,72.7*,23.1*,10.4*,-52.3,42.2*
O=C(O)c1cccc(-n2cccc2/C=C\[N+](=O)[O-])c1,0.4,-1.0,32.5*,-2.9,58.0*,17.1*,26.1*,3.3,3.0,-15.0,6.0
O=C(O)COc1ccc2c(c1)O/C(=C\c1ccco1)C2=O,-1.7,17.4,41.1*,5.8,63.0*,14.8*,42.4*,8.7,26.6*,-94.7,46.0*
Oc1c(CN2CCOCC2)cc(CN2CCOCC2)c(O)c1O,-2.0,1.7,84.2*,13.3,70.4*,34.8*,6.0,6.5,4.6,-16.4,26.5*
COc1ccccc1-c1ccc(/C=C2\C=CC(=O)O2)o1,5.3,2.0,43.9*,-0.9,26.8*,15.0*,7.7,1.0,1.8,-6.4,11.4
COC(=O)c1cc(O)cc(OC)c1Oc1cc(C)cc(O)c1C(=O)O,-2.7,4.9,19.4*,18.4,28.8*,14.0*,56.4*,30.4*,40.2*,-202.5,58.2*
O=C(COC(=O)c1ccccc1)Nc1ncc([N+](=O)[O-])s1,-1.2,-9.9,15.2*,8.9,44.0*,14.6*,47.7*,18.4*,4.3,-21.6,33.5*
COc1ccc(NC(=O)CCN2CCN(S(=O)(=O)c3ccc(C(C)C)cc3)CC2)cc1,0.2,3.5,-1.4,-5.1,2.3,6.9,.,.,.,.,.
